An excerpt weighted towards active compounds, which were near 2.3% of everything screened.
TRPC6 inhibitor = mouse TRPC6 channel inhibition. HEK293-TRPC6, membrane potential dye, ACh-evoked depolarization; active compounds read low. B-score at 10 µM. 1.1% of 310,000 active;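 active means B-score under library mean minus 3 SD, initial fluorescence not abnormally high, positive integrated signal ratio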;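 further: B-score derived from integrated fluorescence ratio over the kinetic read; more negative B-score means stronger inhibition of depolarization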
Target sequence (Q61143 whole entry, looked up): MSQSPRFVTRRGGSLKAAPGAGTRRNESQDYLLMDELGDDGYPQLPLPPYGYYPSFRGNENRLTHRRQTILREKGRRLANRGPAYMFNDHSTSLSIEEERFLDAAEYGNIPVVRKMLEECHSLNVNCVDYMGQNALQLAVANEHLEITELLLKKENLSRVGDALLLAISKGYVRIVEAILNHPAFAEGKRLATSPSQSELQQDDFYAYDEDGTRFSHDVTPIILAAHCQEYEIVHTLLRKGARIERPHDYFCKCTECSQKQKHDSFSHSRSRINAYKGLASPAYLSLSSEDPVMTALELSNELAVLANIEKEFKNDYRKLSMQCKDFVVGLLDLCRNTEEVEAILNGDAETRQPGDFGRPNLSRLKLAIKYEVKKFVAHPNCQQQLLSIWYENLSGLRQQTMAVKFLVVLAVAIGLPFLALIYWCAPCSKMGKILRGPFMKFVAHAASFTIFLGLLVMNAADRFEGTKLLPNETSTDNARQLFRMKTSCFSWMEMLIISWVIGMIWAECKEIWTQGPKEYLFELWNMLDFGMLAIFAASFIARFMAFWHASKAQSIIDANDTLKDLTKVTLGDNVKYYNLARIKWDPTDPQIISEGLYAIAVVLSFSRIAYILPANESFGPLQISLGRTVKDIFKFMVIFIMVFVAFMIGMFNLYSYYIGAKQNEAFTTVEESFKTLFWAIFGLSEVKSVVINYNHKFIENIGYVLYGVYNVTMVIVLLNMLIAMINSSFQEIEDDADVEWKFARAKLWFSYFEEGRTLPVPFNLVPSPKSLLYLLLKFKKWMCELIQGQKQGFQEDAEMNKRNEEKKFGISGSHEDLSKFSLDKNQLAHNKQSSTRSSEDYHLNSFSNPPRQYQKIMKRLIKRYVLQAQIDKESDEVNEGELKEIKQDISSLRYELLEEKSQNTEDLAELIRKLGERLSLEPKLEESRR
TRPC4 agonist = activators of mouse TRPC4 channel; Q9QUQ5; HEK293 TRPC4beta/mu-opioid, Fluo4 calcium fluorescence; active compounds read high; B-score at 10 µM; 0.49% of 310,000 active;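 active means B-score above 5 SD of library B-scores, and initial fluorescence ratio not above library mean plus 5 SD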;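 further: positive B-score marks a calcium rise read as TRPC4 activation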
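Technique: kinetic Fluo4 calcium fluorescence; Test system: TRPC4beta and mu-opioid receptor HEK293 stable cells; Measure: B-scored integrated calcium fluorescence ratio; Benchmarks: low control buffer alone, high control maximal DAMGO; Schedule: 45 min room-temperature Fluo4 loading, 110 s read.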
TRPC4 block = TRPC4 (mouse) channel inhibition; AID 2247; 0.39% of 300,000 active; HEK293 TRPC4beta/mu-opioid, DAMGO-evoked Fluo4 calcium flux; active compounds read low; Q9QUQ5; B-score at 10 µM;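 active means B-score over 3 SD under the library average, no early fluorescence shift, positive overall ratio signal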
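Assay system – HEK293 line stably carrying TRPC4beta and mu-opioid receptor · Doses – single dose · Detection – Fluo4 calcium-dye fluorescence, kinetic read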
TRPC4 potent = TRPC4 (mouse) allosteric potentiation; Q9QUQ5; HEK293 TRPC4beta/mu-opioid, DAMGO EC20, Fluo-4 Ca2+ flux; active compounds read high; B-score at 10 µM; 0.42% of 310,000 active; AID 2227;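 active means B-score of calcium response area above 5 SD of library B-scores, with initial fluorescence ratio within 5 SD of library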;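 further: B-score of integrated fluorescence ratio over time as area under calcium response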
TRPC6 act = activates the mouse TRPC6 cation channel. HEK293-TRPC6 membrane potential dye fluorescence; active compounds read high. 0.13% of 310,000 active. AID 2550. Q61143. B-score at 10 µM;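 active means B-score of the integrated fluorescence ratio above library mean plus 3 SD, and starting fluorescence ratio within library mean plus 5 SD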;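 further: higher score means more depolarization so channel activation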
TRPC4 sel inh 2 = second selectivity test of TRPC6 inhibitors: effect on mouse TRPC4. shares compounds with TRPC6 inhibitor. HEK293 TRPC4/MOR, membrane potential dye fluorescence; channel activated by saturating DAMGO dose. inhibition, % at 10 µM. 42% of 920 active. AID 2776;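 active means compounds whose fluorescence signal differed from control wells by over 3 SD, either direction, in both duplicate plates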
TRPC4 spec = mouse TRPC4 off-target activity of TRPC6 inhibitors; shares compounds with TRPC6 inhibitor; HEK293 TRPC4/mu-opioid, membrane potential fluorescence; activity change, negative = inhibition, % at 10 µM; 61% of 920 active; AID 2777;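 active means rise or fall in signal beyond 3 SD of buffer-only wells in both replicate plates, either sign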;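 further: integrated kinetic ratio of fluorescence range over baseline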
HEK293 MPD ctr 2-1 = parental HEK293 nonspecific activity of TRPC6 inhibitors, second screen; shares compounds with TRPC6 inhibitor; parental HEK293 membrane potential dye fluorescence; maximal acetylcholine challenge after compound addition; signal change vs control, % at 10 µM; 31% of 920 active; AID 2779;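 active means membrane potential signal moving either way by over 3 SD of the maximum-effect control, in both duplicate plates, meaning non-specific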
HEK293 MPD ctr-1 = parental HEK293 nonspecific activity of TRPC6 inhibitors | shares compounds with TRPC6 inhibitor | parental HEK293 membrane potential dye fluorescence | membrane potential signal change, % at 10 µM | 60% of 920 active;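 active means membrane potential signal shifting up or down by more than 3 SD of buffer-only wells, on both duplicate plates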
HEK293 MPD ctr-2 = checks TRPC6 modulator effects in parental HEK293 cells; shares compounds with TRPC6 inhibitor; membrane potential dye fluorescence; membrane potential signal change, % at 10 µM; 51% of 2,400 active; AID 488924;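 active means membrane potential signal moves up or down beyond 5 SD from buffer-only wells, on both duplicate plates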
HEK293 MPD ctr 2-2 = second check of TRPC6 modulator effects in parental HEK293 cells. 14% of 2,400 active. shares compounds with TRPC6 inhibitor. membrane potential dye fluorescence; after compound, maximal acetylcholine stimulation. inhibition, % at 10 µM. AID 488926;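 active means membrane potential signal drops by more than 5 SD from the mean control signal, in both duplicate plates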;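 further: plate controls were acetylcholine ECmax control wells for no effect and buffer only wells for full effect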
TRPC4 ctr mod = mouse TRPC4 off-target activity of TRPC6 modulators. shares compounds with TRPC6 inhibitor. HEK293 TRPC4/mu-opioid, membrane potential fluorescence. percent change from control (negative = decrease, positive = increase), % at 10 µM. 69% of 2,400 active;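 active means membrane potential signal moved up or down beyond 5 SD of buffer control wells, in both duplicate plates, actives on both sides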;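 further: plate controls were assay buffer wells for no effect and DAMGO maximal-effect wells for full effect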
TRPC4/MOR inh 2 = second selectivity test of TRPC6 modulators against mouse TRPC4; shares compounds with TRPC6 inhibitor; HEK293 TRPC4/mu-opioid, membrane potential dye fluorescence; stimulated with maximal-effect DAMGO; inhibition, % at 10 µM; 55% of 2,400 active; AID 488928;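 active means drop in membrane potential signal beyond 5 SD of the control wells in both duplicate plates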;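 further: TRPC4 counter screen for TRPC6 hits run under conditions tuned for TRPC6 not TRPC4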
TRPC6 inh conf = mouse TRPC6 inhibitor confirmation; HEK293-TRPC6, membrane potential dye, ACh-evoked depolarization; shares compounds with TRPC6 inhibitor; inhibition, % at 10 µM; 43% of 3,300 active;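 active means fluorescence ratio falls more than 5 SD below the full-stimulation control mean, in both duplicate runs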;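 further: integrated fluorescence ratio of peak minus minimum over baseline after agonist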
TRPC6 act confirm = mouse TRPC6 activator confirmation | HEK293-TRPC6 membrane potential dye fluorescence, FDSS | activation, % at 10 µM | shares compounds with TRPC6 inhibitor | 11% of 2,800 active | AID 488961;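 active means ratio signal rise beyond 5 SD above unstimulated control wells' mean, seen in both duplicate runs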;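 further: plate controls were buffer EC0 wells for no effect and acetylcholine ECmax response for full effect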
Active calls of the source: *; i = inactive; . = not tested or not shown.

SMILES	TRPC6 inhibitor	TRPC4 agonist	TRPC4 block	TRPC4 potent	TRPC6 act	HEK293 MPD ctr-2	HEK293 MPD ctr 2-2	TRPC4 ctr mod	TRPC4/MOR inh 2	TRPC6 inh conf	TRPC6 act confirm	others
C=CCNc1nc(NCc2ccccc2)c(C#N)c2c1CN(C)CC2	-6.45*	i	i	i	i	-75.0%*	i	-21.0%*	45.5%*	i	i
COCCNc1nc2nonc2nc1N1C[C@H]2CC[C@H]1C2	i	i	i	i	i	.	.	.	.	.	.
CC(C)c1ccc(S(=O)(=O)N2CCN(C(=O)c3cccc(F)c3)CC2)cc1	i	i	i	i	16.9*	i	i	19.5%*	i	.	186.0%*
O=S(=O)(Cc1ccccc1)NCCc1cccc(Cl)c1	i	i	i	i	i	.	.	.	.	.	.
Cc1ccc(C2C3=C(NCCN=C3c3ccccc3)C(=O)N2c2ccccc2)cc1 (stereo not given)	-6.62*	i	i	i	i	.	.	.	.	74.9%*	i	TRPC4 sel inh 2=16.5%*;TRPC4 spec=18.4%*;HEK293 MPD ctr 2-1=i;HEK293 MPD ctr-1=1.3%*
Cc1ccc[n+](CC(=O)c2cc3ccccc3oc2=O)c1	-6.5*	i	i	i	i	-76.0%*	i	-21.5%*	i	70.5%*	i
CC1CC(C)CN(CCCNC(=O)C2CCCN(c3nnc(N4CCCC4=O)s3)C2)C1 (stereo not given)	i	i	i	i	i	.	.	.	.	.	.
CCN(CC)CCSc1nc(O)c(-c2ccccc2)c(=O)n1-c1ccccc1	i	i	i	i	i	.	.	.	.	.	.
O=C(c1ccncc1)N1CCN(C(=O)c2cccs2)CC1	i	i	i	i	i	.	.	.	.	.	.
CCCc1nc(NCc2ccccc2)c(C#N)c2c1CCCC2	i	i	i	i	i	.	.	.	.	.	.
O=C(COC(=O)/C=C/c1ccc(F)cc1)Nc1ccccc1-c1ccccc1	i	i	i	i	i	.	.	.	.	.	.
COc1ccc(C2C(C(N)=O)=C(C)Nc3nc(CCCO)nn32)cc1OC (stereo not given)	-5.88*	i	i	i	i	i	i	i	i	i	i
CCCn1c(C)cc(=O)c2cc(NC(=O)c3ccccn3)ccc21	-10.6*	i	i	i	i	-345.0%*	125.5%*	-58.0%*	73.5%*	86.0%*	i
